Experimental data: ChEMBL document CHEMBL1921714, “Discovery of aminobenzyloxyarylamides as κ opioid receptor selective antagonists: application to preclinical development of a κ opioid receptor antagonist receptor occupancy tracer” (J Med Chem, 2011)
Calls of active or inactive are those of the source. The rule behind the calls is not given here.

test system: Nucleic Acid; assay: Ratio of drug uptake in striatum to cerebellum in rat at 30 ug/kg, iv measured after 40 mins by LC/MS/MS analysis; assay type: ADME, organism-based; details: in vivo, 0.03 mg/kg
Procedure, shortened: (§1)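 Groups of four rats were given iv tracer and killed 20 or 40 min after dosing. Striatum (total binding) and cerebellum (nonspecific, null region) were extracted in acetonitrile/0.1% formic acid and quantified by LC/MS/MS. Binding potential was calculated as (striatum/cerebellum concentration) − 1.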

SMILES | Ratio
NC(=O)c1ccc(Oc2ccc(CN3CCCC3c3cccnc3)cc2)nc1 (racemic) | 2.2

test system: Striatum; assay: Drug uptake in rat striatum at 3 ug/kg, iv pretreated 1 hr with 3-Fluoro-4-[4-[[ (2S)-2-(3-fluorophenyl)pyrrolidin-1-yl]methyl]- phenoxy]benzamide measured after 40 mins by LC/MS-MS analysis; assay type: ADME, organism-based; details: in vivo, 0.003 mg/kg
Procedure, shortened: (§2)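 Rats were pretreated 1 h with the κ antagonist at a range of doses, then given tracer at 3 ug/kg iv. Brains were taken 40 min after tracer. Striatum and cerebellum were extracted in acetonitrile/0.1% formic acid and tracer levels quantified by LC/MS/MS.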

SMILES | Drug uptake
NC(=O)c1ccc(Oc2ccc(CN3CCC[C@H]3c3cccnc3)cc2)c(Cl)c1 | Active

test system: CHO; assay: Selectivity ratio of Kb for human opioid mu receptor expressed in CHO cells to Kb for human opioid kappa receptor expressed in CHO cells; assay type: cell-based; details: not given
Procedure, shortened: (§3)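 Kb ratios from antagonist [35S]GTP-γ-S SPA on CHO (κ, μ) or HEK293 (δ) membranes. Agonists at about 80% maximal: U69,593 300 nM (κ), DAMGO 1 μM (μ), DPDPE 30 nM (δ). 11-point curves, top 1 or 10 μM. Nonspecific binding: NorBNI, naltrexone or naltriben, each 10 μM. Kb = IC50/(1+D/EC50); geometric means with SEM.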

SMILES | Ratio
CC1(C)CN(Cc2ccc(Oc3ccc(C(N)=O)cn3)cc2)[C@@H]1c1ccccc1 | 15
NC(=O)c1ccc(Oc2ccc(CN3CCCC3c3cccnc3)cc2)nc1 (racemic) | 19
NC(=O)c1ccc(Oc2ccc(CN3CCC[C@H]3c3cccnc3)cc2)c(Cl)c1 | 11

molecular target: T1, Delta-type opioid receptor (Homo sapiens, UniProt P41143); assay: Displacement of [3H]diprenorphine from human opioid delta receptor expressed in HEK293 cells after 120 mins by scintillation counting; assay type: cell-based; details: not given
T1 sequence (P41143 whole entry): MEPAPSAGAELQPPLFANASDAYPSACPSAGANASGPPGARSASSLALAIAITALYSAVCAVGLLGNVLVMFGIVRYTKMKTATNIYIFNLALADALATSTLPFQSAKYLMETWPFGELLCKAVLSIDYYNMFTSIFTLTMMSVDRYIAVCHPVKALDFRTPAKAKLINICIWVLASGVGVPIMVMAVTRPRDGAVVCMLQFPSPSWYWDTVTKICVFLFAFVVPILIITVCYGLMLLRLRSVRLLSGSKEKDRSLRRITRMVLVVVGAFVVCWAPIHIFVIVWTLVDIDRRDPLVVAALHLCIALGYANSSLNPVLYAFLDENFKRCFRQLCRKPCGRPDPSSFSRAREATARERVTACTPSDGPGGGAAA
Procedure, shortened: (§4)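 11-point curves, 0.01 nM–1 μM final. 120 min at 22 °C, then filtration and scintillation counting. Nonspecific binding set by 10 μM naltrexone. Four-parameter IC50; Ki by Cheng–Prusoff.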

SMILES | Ki
CC1(C)CN(Cc2ccc(Oc3ccc(C(N)=O)cn3)cc2)[C@@H]1c1ccccc1 | > 500 nM
NC(=O)c1ccc(Oc2ccc(CN3CCCC3c3cccnc3)cc2)nc1 (racemic) | > 500 nM
NC(=O)c1ccc(Oc2ccc(CN3CCC[C@H]3c3cccnc3)cc2)c(Cl)c1 | 153 nM

molecular target: T2, Mu-type opioid receptor (Homo sapiens, UniProt P35372); assay: Displacement of [3H]diprenorphine from human opioid mu receptor expressed in CHO cells after 120 mins by scintillation counting; assay type: cell-based; details: not given; procedure, shortened: as §4
T2 sequence (P35372 whole entry): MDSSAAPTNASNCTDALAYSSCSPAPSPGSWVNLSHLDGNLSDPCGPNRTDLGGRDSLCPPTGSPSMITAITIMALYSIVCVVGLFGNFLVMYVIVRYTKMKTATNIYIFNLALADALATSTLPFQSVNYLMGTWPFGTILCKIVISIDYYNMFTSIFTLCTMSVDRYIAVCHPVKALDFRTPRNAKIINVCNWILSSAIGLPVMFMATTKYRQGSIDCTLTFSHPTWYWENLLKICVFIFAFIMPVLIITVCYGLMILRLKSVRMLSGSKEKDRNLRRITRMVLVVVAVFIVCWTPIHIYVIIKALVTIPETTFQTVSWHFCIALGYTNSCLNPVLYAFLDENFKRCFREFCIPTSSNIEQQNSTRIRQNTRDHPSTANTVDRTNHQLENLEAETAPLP

SMILES | Ki
CC1(C)CN(Cc2ccc(Oc3ccc(C(N)=O)cn3)cc2)[C@@H]1c1ccccc1 | 43.1 nM
NC(=O)c1ccc(Oc2ccc(CN3CCCC3c3cccnc3)cc2)nc1 (racemic) | 39.6 nM
NC(=O)c1ccc(Oc2ccc(CN3CCC[C@H]3c3cccnc3)cc2)c(Cl)c1 | 25.8 nM

test system: Striatum; assay: Drug uptake in rat striatum at 3 ug/kg, iv measured after 40 mins by LC/MS-MS analysis; assay type: ADME, organism-based; details: in vivo, 0.003 mg/kg
Procedure, shortened: (§5)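 Groups of four rats received a single iv tracer dose and were killed 20 or 40 min later. Striatum was weighed, homogenized in 4 volumes acetonitrile/0.1% formic acid and centrifuged. The supernatant was diluted and analysed by LC/MS/MS against standards spiked into naive rat brain. %SUV = tissue amount/injected dose × 100.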

SMILES | SUV
NC(=O)c1ccc(Oc2ccc(CN3CCC[C@H]3c3cccnc3)cc2)c(Cl)c1 | 67%

test system: Striatum; assay: Drug uptake in rat striatum at 1 ug/kg, iv measured after 40 mins by LC/MS-MS analysis; assay type: ADME, organism-based; details: in vivo, 0.001 mg/kg; procedure, shortened: as §5

SMILES | SUV
CC1(C)CN(Cc2ccc(Oc3ccc(C(N)=O)cn3)cc2)[C@@H]1c1ccccc1 | 270%

molecular target: T2, Mu-type opioid receptor; assay: Agonist activity at human opioid mu receptor expressed in CHO cells assessed as stimulation of [35S]-GTPgammaS binding at 10 uM; assay type: functional, cell-based; details: not given
Procedure, shortened: (§6)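 Agonist mode: membranes from CHO (κ, μ) or HEK293 (δ) cells expressing cloned human receptors, no agonist added, tested at up to 10 μM. [35S]GTP-γ-S (0.5 nM final) binding in HEPES pH 7.4, MgCl2, NaCl, EDTA, DTT, 200 μM GDP. Read by WGA SPA beads after 2 h (δ) or 4 h (κ, μ) at room temperature, then 4 °C overnight.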

SMILES | Activity
CC1(C)CN(Cc2ccc(Oc3ccc(C(N)=O)cn3)cc2)[C@@H]1c1ccccc1 | inactive
NC(=O)c1ccc(Oc2ccc(CN3CCCC3c3cccnc3)cc2)nc1 (racemic) | inactive
NC(=O)c1ccc(Oc2ccc(CN3CCC[C@H]3c3cccnc3)cc2)c(Cl)c1 | inactive

molecular target: T1, Delta-type opioid receptor; assay: Antagonist activity at human opioid delta receptor expressed in HEK293 cells assessed as inhibition of DPDPE-induced [35S]GTP-gamma-S binding after 4 hrs by scintillation counting; assay type: functional, cell-based; details: not given

SMILES | Kb
CC1(C)CN(Cc2ccc(Oc3ccc(C(N)=O)cn3)cc2)[C@@H]1c1ccccc1 | 338 nM
NC(=O)c1ccc(Oc2ccc(CN3CCCC3c3cccnc3)cc2)nc1 (racemic) | 407 nM
NC(=O)c1ccc(Oc2ccc(CN3CCC[C@H]3c3cccnc3)cc2)c(Cl)c1 | 83.3 nM

test system: Cerebellum; assay: Drug uptake in rat cerebellum at 3 ug/kg, iv pretreated 1 hr with 3-Fluoro-4-[4-[[ (2S)-2-(3-fluorophenyl)pyrrolidin-1-yl]methyl]- phenoxy]benzamide measured after 40 mins by LC/MS-MS analysis; assay type: ADME, organism-based; details: in vivo, 0.003 mg/kg; procedure, shortened: as §2

SMILES | Drug uptake
NC(=O)c1ccc(Oc2ccc(CN3CCC[C@H]3c3cccnc3)cc2)c(Cl)c1 | Not Active

test system: Striatum; assay: Drug uptake in rat striatum at 30 ug/kg, iv measured after 40 mins by LC/MS-MS analysis; assay type: ADME, organism-based; details: in vivo, 0.03 mg/kg; procedure, shortened: as §5

SMILES | SUV
NC(=O)c1ccc(Oc2ccc(CN3CCCC3c3cccnc3)cc2)nc1 (racemic) | 13%

molecular target: T3, Kappa-type opioid receptor (Homo sapiens, UniProt P41145); assay: Agonist activity at human opioid kappa receptor expressed in CHO cells assessed as stimulation of [35S]-GTPgammaS binding at 10 uM; assay type: functional, cell-based; details: not given; procedure, shortened: as §6
T3 sequence (P41145 whole entry): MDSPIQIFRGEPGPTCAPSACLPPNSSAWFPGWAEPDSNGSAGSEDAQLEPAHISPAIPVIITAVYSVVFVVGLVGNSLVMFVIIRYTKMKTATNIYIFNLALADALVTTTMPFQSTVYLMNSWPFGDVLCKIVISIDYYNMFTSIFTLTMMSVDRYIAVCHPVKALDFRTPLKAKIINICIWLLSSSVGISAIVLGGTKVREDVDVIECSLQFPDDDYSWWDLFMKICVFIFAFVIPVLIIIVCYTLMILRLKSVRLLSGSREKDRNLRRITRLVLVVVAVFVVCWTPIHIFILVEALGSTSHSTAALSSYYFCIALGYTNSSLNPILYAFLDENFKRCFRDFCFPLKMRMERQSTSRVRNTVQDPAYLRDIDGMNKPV

SMILES | Activity
CC1(C)CN(Cc2ccc(Oc3ccc(C(N)=O)cn3)cc2)[C@@H]1c1ccccc1 | inactive
NC(=O)c1ccc(Oc2ccc(CN3CCCC3c3cccnc3)cc2)nc1 (racemic) | inactive
NC(=O)c1ccc(Oc2ccc(CN3CCC[C@H]3c3cccnc3)cc2)c(Cl)c1 | inactive

molecular target: T1, Delta-type opioid receptor; assay: Agonist activity at human opioid delta receptor expressed in HEK293 cells assessed as stimulation of [35S]-GTPgammaS binding at 10 uM; assay type: functional, cell-based; details: not given; procedure, shortened: as §6

SMILES | Activity
CC1(C)CN(Cc2ccc(Oc3ccc(C(N)=O)cn3)cc2)[C@@H]1c1ccccc1 | inactive
NC(=O)c1ccc(Oc2ccc(CN3CCCC3c3cccnc3)cc2)nc1 (racemic) | inactive
NC(=O)c1ccc(Oc2ccc(CN3CCC[C@H]3c3cccnc3)cc2)c(Cl)c1 | inactive

test system: HEK293; assay: Selectivity ratio of Ki for human opioid delta receptor expressed in HEK293 cells to Ki for human opioid kappa receptor expressed in CHO cells; assay type: cell-based; details: not given

SMILES | Ratio Ki
NC(=O)c1ccc(Oc2ccc(CN3CCCC3c3cccnc3)cc2)nc1 (racemic) | > 330
NC(=O)c1ccc(Oc2ccc(CN3CCC[C@H]3c3cccnc3)cc2)c(Cl)c1 | 212

molecular target: T3, Kappa-type opioid receptor; assay: Displacement of [3H]diprenorphine from human opioid kappa receptor expressed in CHO cells after 120 mins by scintillation counting; assay type: cell-based; details: not given; procedure, shortened: as §4

SMILES | Ki
CC1(C)CN(Cc2ccc(Oc3ccc(C(N)=O)cn3)cc2)[C@@H]1c1ccccc1 | 1.05 nM
NC(=O)c1ccc(Oc2ccc(CN3CCCC3c3cccnc3)cc2)nc1 (racemic) | 1.49 nM
NC(=O)c1ccc(Oc2ccc(CN3CCC[C@H]3c3cccnc3)cc2)c(Cl)c1 | 0.722 nM

test system: HEK293; assay: Selectivity ratio of Kb for human opioid delta receptor expressed in HEK293 cells to Kb for human opioid kappa receptor expressed in CHO cells; assay type: cell-based; details: not given; procedure, shortened: as §3

SMILES | Ratio
CC1(C)CN(Cc2ccc(Oc3ccc(C(N)=O)cn3)cc2)[C@@H]1c1ccccc1 | 137
NC(=O)c1ccc(Oc2ccc(CN3CCCC3c3cccnc3)cc2)nc1 (racemic) | 69
NC(=O)c1ccc(Oc2ccc(CN3CCC[C@H]3c3cccnc3)cc2)c(Cl)c1 | 132

test system: CHO; assay: Selectivity ratio of Ki for human opioid mu receptor expressed in CHO cells to Ki for human opioid kappa receptor expressed in CHO cells; assay type: cell-based; details: not given

SMILES | Ratio Ki
NC(=O)c1ccc(Oc2ccc(CN3CCCC3c3cccnc3)cc2)nc1 (racemic) | 27
NC(=O)c1ccc(Oc2ccc(CN3CCC[C@H]3c3cccnc3)cc2)c(Cl)c1 | 36

molecular target: T3, Kappa-type opioid receptor; assay: Antagonist activity at human opioid kappa receptor expressed in CHO cells assessed as inhibition of U69593-induced [35S]GTP-gamma-S binding after 4 hrs by scintillation counting; assay type: functional, cell-based; details: not given

SMILES | Kb
CC1(C)CN(Cc2ccc(Oc3ccc(C(N)=O)cn3)cc2)[C@@H]1c1ccccc1 | 2.46 nM
NC(=O)c1ccc(Oc2ccc(CN3CCCC3c3cccnc3)cc2)nc1 (racemic) | 5.89 nM
NC(=O)c1ccc(Oc2ccc(CN3CCC[C@H]3c3cccnc3)cc2)c(Cl)c1 | 0.632 nM

molecular target: T2, Mu-type opioid receptor; assay: Antagonist activity at human opioid mu receptor expressed in CHO cells assessed as inhibition of DAMGO-induced [35S]GTP-gamma-S binding after 4 hrs by scintillation counting; assay type: functional, cell-based; details: not given

SMILES | Kb
CC1(C)CN(Cc2ccc(Oc3ccc(C(N)=O)cn3)cc2)[C@@H]1c1ccccc1 | 36.6 nM
NC(=O)c1ccc(Oc2ccc(CN3CCCC3c3cccnc3)cc2)nc1 (racemic) | 110 nM
NC(=O)c1ccc(Oc2ccc(CN3CCC[C@H]3c3cccnc3)cc2)c(Cl)c1 | 6.8 nM

test system: Nucleic Acid; assay: Ratio of drug uptake in striatum to cerebellum in rat at 3 ug/kg, iv measured after 40 mins by LC/MS/MS analysis; assay type: ADME, organism-based; details: in vivo, 0.003 mg/kg; procedure, shortened: as §1

SMILES | Ratio
NC(=O)c1ccc(Oc2ccc(CN3CCC[C@H]3c3cccnc3)cc2)c(Cl)c1 | 1.2
